Here are results for five compounds from PMC10193422 (ACS Omega, 2023).

One series relates to Candida albicans SC5314. As to the kind of experiment: MIC, CLSI broth microdilution. As to conditions: SC5314, 24 h, read-out: MIC C. alb SC5314. Type of series: cell-based. Put shortly: (§1)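 CLSI broth microdilution (M27-A3 and M60). Strains are kept frozen in YPD with 40% glycerol, passaged twice on Sabouraud dextrose agar at 30 °C, then grown overnight in YPD at 30 °C with shaking. Test compound is dissolved in DMSO, serially diluted in growth medium, inoculated, and incubated at 30 °C. Candida spp. are read at 24 h, C. glabrata at 48 h and C. neoformans at 72 h. MIC is the first well with ≥50% growth reduction versus the drug-free well.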

A further series relates to Candida tropicalis 2718. As to the kind of experiment: MIC, CLSI broth microdilution. The class given is cell-based. To be noted: Candida tropicalis, 2718, 24 h, read-out: MIC C. tro 2718. In short, it runs like this:
as §1
In general terms: In broth dilution the organism is exposed to a series of concentrations in liquid medium.

The subject of series [1] is Cryptococcus neoformans H99. As to the kind of experiment: MIC, CLSI broth microdilution. As to conditions: H99, 72 h, read-out: MIC C. neo H99. Type of series: cell-based. In short, it runs like this: as §1
Series [2] deals with Aspergillus fumigatus 7544. The experiment in a line: MIC, CLSI broth microdilution. The class given is cell-based. To be noted: Aspergillus fumigatus, 7544, 48 h, read-out: MIC A. fum 7544. Put shortly: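 Mould MIC by CLSI broth microdilution (M27-A3 and M60). The strain comes from a frozen YPD/40% glycerol stock. Test compound is dissolved in DMSO and serially diluted in growth medium. Wells are inoculated and incubated at 35 °C for 48 h. MIC is the first well with ≥50% growth reduction versus the drug-free control.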

Another series deals with C. auris 789. The experiment in a line: MIC against drug-resistant C. auris clinical isolate. The class given is cell-based, Candida auris. To be noted: Candidozyma auris, 789, 24 h, read-out: MIC C. aur 789.
The test system of a further series is C. auris 791. The description is as above. The class given is cell-based, Candida auris. As to conditions: Candidozyma auris, 791, 24 h, read-out: MIC C. aur 791.
The subject of the next series is C. auris 887. The series is described as above. The class given is cell-based, Candida auris. As to conditions: Candidozyma auris, 887, 24 h, read-out: MIC C. aur 887.
For another series, the system named is C. auris 888. Described as above. Type of series: cell-based, Candida auris. To be noted: Candidozyma auris, 888, 24 h, read-out: MIC C. aur 888.
A further series has as its system C. auris D12. The description is as above. The class given is cell-based, Candida auris. To be noted: Candidozyma auris, D12, 24 h, read-out: MIC C. aur D12.
A further series concerns C. auris BS12372. The series is described as above. The class given is cell-based, Candida auris. To be noted: Candidozyma auris, BS12372, 24 h, read-out: MIC C. aur BS12372.
For series [3], the system named is sterol composition in C. albicans SC5314. The experiment in a line: Sterol composition analysis by GC-MS. Type of series: cell-based, Candida albicans. To be noted: compounds at 0.008 μg/mL, FLC at 8 μg/mL.
A further series concerns Candida albicans. As to conditions: cited from earlier work.
Another series is described as follows: Hemolysis assay. The class given is cell-based. To be noted: rabbit, rabbit red blood cell suspension.

The structures appear in SMILES notation. In brackets after ≈: the same amount, converted by molar mass.

In general, MIC refers to the lowest concentration that inhibits growth of the organism. As to `CC[C@@H]([C@H](C)O)n1ncn(-c2ccc(N3CCN(c4ccc(OC[C@@H]5CO[C@@](Cn6cncn6)(c6ccc(F)cc6F)C5)cc4)CC3)cc2)c1=O` [POS, posaconazole], the minimal inhibitory concentration (MIC) was below 0.008 µg/mL with Candida albicans SC5314, below 0.008 µg/mL in the series on Candida tropicalis 2718, below 0.008 µg/mL in series [1] and 0.125 µg/mL (≈ 0.178 µM) in series [2].
As to `OC(Cn1cncn1)(Cn1cncn1)c1ccc(F)cc1F` [FLC, fluconazole], the minimal inhibitory concentration (MIC) was 0.25 µg/mL (≈ 0.816 µM) with Candida albicans SC5314; below 0.125 µg/mL in the series with Candida tropicalis 2718; 8 µg/mL (≈ 26.1 µM) in series [1]; above 64 µg/mL in series [2]; above 64 µg/mL in the series on C. auris 789; above 64 µg/mL in the series on C. auris 791. Further, the MIC with C. auris 887, in the series on C. auris 888, in the series on C. auris D12 and with C. auris BS12372 was above 64 µg/mL each time. In series [3], the “ergosterol content in treated cells” value is “almost completely depleted”.
For `C[C@@H](c1ncncc1F)[C@](O)(Cn1cncn1)c1ccc(F)cc1F` [VOC, voriconazole], the MIC with Candida albicans SC5314 was below 0.008 µg/mL; in the series on Candida tropicalis 2718 it was below 0.008 µg/mL; in series [1], 0.0625 µg/mL (≈ 0.179 µM); in series [2], 0.125 µg/mL (≈ 0.358 µM). In the series with Candida albicans, the “MIC against Candida albicans” value was 0.06 µg/mL (≈ 0.172 µM).
For the compound `O[C@@](Cn1cnnn1)(c1ccc(F)cc1F)C(F)(F)c1ccc(-c2ccc(OCC(F)(F)F)cc2)cn1` [OTC, oteseconazole], the MIC was below 0.008 µg/mL in the series with Candida albicans SC5314; below 0.008 µg/mL in the series on Candida tropicalis 2718; below 0.008 µg/mL in series [1]; above 64 µg/mL in series [2]; 2 µg/mL (≈ 3.79 µM) in the series on C. auris 789; 8 µg/mL (≈ 15.2 µM) in the series on C. auris 791. For the same compound, the MIC was 4 µg/mL (≈ 7.58 µM) with C. auris 887, 8 µg/mL (≈ 15.2 µM) with C. auris 888, 0.25 µg/mL (≈ 0.474 µM) in the series on C. auris D12 and below 0.0625 µg/mL in the series on C. auris BS12372.
In the series “Hemolysis assay”, `C[C@@H]1[C@H](O)[C@@H](C)/C=C/C=C/C=C/C=C/C=C/C=C/C=C/[C@H](O[C@@H]2O[C@H](C)[C@@H](O)[C@H](N)[C@@H]2O)C[C@@H]2O[C@](O)(C[C@@H](O)C[C@@H](O)[C@H](O)CC[C@@H](O)C[C@@H](O)CC(=O)O[C@H]1C)C[C@H](O)[C@H]2C(=O)O` [AmB, amphotericin B] showed a hemolysis at 1 h, 32 μg/mL of 26.8% and a hemolysis at 1 h, 64 μg/mL of 100%.
